Laboratory results published in ChEMBL document CHEMBL1154718, “Carbamate analogues of fumagillin as potent, targeted inhibitors of methionine aminopeptidase-2” (J Med Chem, 2009).

How the values were obtained:
[1] = Antiproliferative activity against BAEC; assay type: functional, cell-based; details: Bos taurus
[2] = test system: HUVEC; test: Antiproliferative activity against HUVEC after 72 hrs by MTT assay; assay type: cell-based; details: Homo sapiens
Outline: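 HUVEC (passage 3-5) grown in endothelial growth medium at 37 C; 2000 cells/well seeded in triplicate. After attachment, fresh medium with compound for 72 h. MTT 0.25 mg/mL added for 2 h at 37 C, formazan dissolved in isopropanol, absorbance read at 570 nm. Value is concentration giving 50% growth inhibition.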

[3] = molecular target: Methionine aminopeptidase 2 (Homo sapiens) (UniProt P50579); test: Inhibition of MetAP2 assessed as remaining enzyme activity at 200 nM after 8 hrs relative to untreated control
Methionine aminopeptidase 2 (Homo sapiens), sequence (P50579 2-478 limits assumed): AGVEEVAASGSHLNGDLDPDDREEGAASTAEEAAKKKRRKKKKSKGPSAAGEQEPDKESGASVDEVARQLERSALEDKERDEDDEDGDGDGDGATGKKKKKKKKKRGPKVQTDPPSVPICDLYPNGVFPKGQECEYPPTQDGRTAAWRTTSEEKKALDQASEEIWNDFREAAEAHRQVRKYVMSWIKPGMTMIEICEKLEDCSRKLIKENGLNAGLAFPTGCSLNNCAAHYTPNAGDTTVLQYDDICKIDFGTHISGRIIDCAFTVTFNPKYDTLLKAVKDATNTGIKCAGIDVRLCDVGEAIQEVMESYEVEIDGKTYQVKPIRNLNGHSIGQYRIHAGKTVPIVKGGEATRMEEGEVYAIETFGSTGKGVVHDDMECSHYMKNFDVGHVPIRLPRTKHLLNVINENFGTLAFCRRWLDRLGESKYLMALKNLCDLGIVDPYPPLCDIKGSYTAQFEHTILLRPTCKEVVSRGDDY
Outline: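 MetAP2 at 20 nM final was incubated with compound at 200 nM final in 1% glycerol, 20 mM HEPES, 100 mM KCl, 0.1 mM CoSO4. Triplicate samples were taken at 1, 2, 4 and 8 h, and residual activity was read with Met-AMC substrate. Result is percent activity remaining at 8 h.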

[4] = test system: Rattus norvegicus; test: CNS toxicity in rat assessed as incidence of seizures at 60 mg/kg, iv qd for 14 days; details: in vivo, 336 h
[5] = test system: Rattus norvegicus; test: CNS toxicity in rat assessed as incidence of seizures at 6 mg/kg, iv qd for 14 days; details: in vivo, 336 h

CO[C@H]1[C@@H]([C@@]2(C)O[C@@H]2CC=C(C)C)[C@]2(CC[C@H]1OC(=O)N[C@@H](C(N)=O)C(C)C)CO2
IC50 [1]: 0.046 nM
IC50 [2]: 0.095 nM
Activity [3]: 2.8%
Activity [4]: Non-toxic
Activity [5]: Non-toxic

CO[C@H]1C([C@@]2(C)O[C@@H]2CC=C(C)C)[C@]2(CC[C@H]1OC(=O)NN1CCOCC1)CO2 (single isomer, unassigned)
IC50 [2]: 0.7 nM
Activity [3]: 5.7%

COC(=O)[C@@H](NC(=O)O[C@@H]1CC[C@]2(CO2)[C@H]([C@@]2(C)O[C@@H]2CC=C(C)C)[C@@H]1OC)C(C)C
IC50 [1]: 0.017 nM
IC50 [2]: 0.018 nM

CO[C@H]1C([C@@]2(C)O[C@@H]2CC=C(C)C)[C@]2(CC[C@H]1OC(=O)NC(C)(C)C)CO2 (single isomer, unassigned)
IC50 [2]: 1.1 nM

CO[C@H]1[C@@H]([C@@]2(C)O[C@@H]2CC=C(C)C)[C@]2(CC[C@H]1OC(=O)N[C@@H](C(=O)NCCC1CCCN1C)C(C)C)CO2 (stereo partly specified)
IC50 [2]: 0.6 nM
Activity [3]: 4.5%

CO[C@H]1C([C@@]2(C)O[C@@H]2CC=C(C)C)[C@]2(CC[C@H]1OC(=O)NCCC[N+](C)(C)C)CO2 (single isomer, unassigned)
IC50 [2]: > 100 nM
Activity [3]: 5.4%

CO[C@H]1C([C@@]2(C)O[C@@H]2CC=C(C)C)[C@]2(CC[C@H]1OC(=O)NCCC1CCC[N+]1(C)C)CO2 (single isomer, unassigned)
IC50 [2]: > 100 nM
Activity [3]: 6.3%

CO[C@H]1C([C@@]2(C)O[C@@H]2CC=C(C)C)[C@]2(CC[C@H]1OC(=O)NCCC1CCCN1C)CO2 (single isomer, unassigned)
IC50 [2]: 0.2 nM
Activity [3]: 5.4%

COC(=O)[C@H](NC(=O)O[C@@H]1CC[C@]2(CO2)C([C@@]2(C)O[C@@H]2CC=C(C)C)[C@@H]1OC)C(C)C (single isomer, unassigned)
IC50 [1]: 0.048 nM
IC50 [2]: 0.04 nM

CO[C@H]1C([C@@]2(C)O[C@@H]2CC=C(C)C)[C@]2(CC[C@H]1OC(=O)NC1(C(N)=O)CCCC1)CO2 (single isomer, unassigned)
IC50 [2]: 0.7 nM
Activity [3]: 13%

CO[C@H]1[C@@H]([C@@]2(C)O[C@@H]2CC=C(C)C)[C@]2(CC[C@H]1OC(=O)NC(=O)CCl)CO2
IC50 [2]: 0.25 nM
Activity [3]: 4%

CO[C@H]1C([C@@]2(C)O[C@@H]2CC=C(C)C)[C@]2(CC[C@H]1OC(=O)NCc1ccc(C(=O)O)cc1)CO2 (single isomer, unassigned)
IC50 [2]: 0.7 nM
Activity [3]: 3.5%

CO[C@H]1C([C@@]2(C)O[C@@H]2CC=C(C)C)[C@]2(CC[C@H]1OC(=O)NC(C)C)CO2 (single isomer, unassigned)
IC50 [2]: 0.06 nM
Activity [3]: 3%

CO[C@H]1C([C@@]2(C)O[C@@H]2CC=C(C)C)[C@]2(CC[C@H]1OC(=O)N1CCC(C(=O)O)CC1)CO2 (single isomer, unassigned)
IC50 [2]: 1.3 nM
Activity [3]: 8.3%

CO[C@H]1[C@@H]([C@@]2(C)O[C@@H]2CC=C(C)C)[C@]2(CC[C@H]1OC(=O)N[C@@H](C(=O)NN1CCOCC1)C(C)C)CO2
IC50 [2]: 1.7 nM
Activity [3]: 5.2%

CO[C@H]1C([C@@]2(C)O[C@@H]2CC=C(C)C)[C@]2(CC[C@H]1OC(=O)NC(C)(C)C(N)=O)CO2 (single isomer, unassigned)
IC50 [2]: 1.7 nM
Activity [3]: 24%

CO[C@H]1[C@@H]([C@@]2(C)O[C@@H]2CC=C(C)C)[C@]2(CC[C@H]1OC(=O)N[C@@H](C(=O)NCCN1CCCC1)C(C)C)CO2
IC50 [2]: 0.6 nM
Activity [3]: 2.6%

COC(=O)[C@H](NC(=O)O[C@@H]1CC[C@]2(CO2)C([C@@]2(C)O[C@@H]2CC=C(C)C)[C@@H]1OC)c1ccccc1 (single isomer, unassigned)
IC50 [1]: 0.035 nM
IC50 [2]: 0.036 nM

CO[C@H]1C([C@@]2(C)O[C@@H]2CC=C(C)C)[C@]2(CC[C@H]1OC(=O)N[C@@H](C(=O)Nc1cccc(C(=O)O)c1)C(C)C)CO2 (single isomer, unassigned)
IC50 [2]: 15 nM
Activity [3]: 4.3%

CO[C@H]1C([C@@]2(C)O[C@@H]2CC=C(C)C)[C@]2(CC[C@H]1OC(=O)NCCN1CCCC1)CO2 (single isomer, unassigned)
IC50 [2]: 0.1 nM
Activity [3]: 3.5%

COC(=O)[C@@H](CC(C)C)NC(=O)O[C@@H]1CC[C@]2(CO2)C([C@@]2(C)O[C@@H]2CC=C(C)C)[C@@H]1OC (single isomer, unassigned)
IC50 [1]: 0.118 nM
IC50 [2]: 0.038 nM
Activity [4]: Toxic
Activity [5]: Toxic
